Data as given in ChEMBL document CHEMBL2434891, “Design, synthesis, and in vitro cancer cell growth inhibition evaluation and antimalarial testing of trioxanes installed in cyclic 2-enoate substructures” (Eur J Med Chem, 2013).

Key:
[1] = Cytotoxicity against human BSY1 cells after 72 hrs by SRB assay; type: functional; conditions: BSY-1, 72 h
[2] = test system: DU-145; test: Cytotoxicity against human DU145 cells after 72 hrs by SRB assay; type: functional; conditions: DU-145, 72 h
[3] = Cytotoxicity against human HBC5 cells after 72 hrs by SRB assay; type: functional; conditions: HBC5, 72 h
[4] = test system: SF-295; test: Cytotoxicity against human SF295 cells after 72 hrs by SRB assay; type: functional; conditions: SF-295, 72 h
[5] = test system: MDA-MB-231; test: Cytotoxicity against human MDA-MB-231 cells after 72 hrs by SRB assay; type: functional; conditions: MDA-MB-231, 72 h
[6] = test system: MKN-7; test: Cytotoxicity against human MKN7 cells after 72 hrs by SRB assay; type: functional; conditions: MKN-7, 72 h
[7] = test system: OVCAR-8; test: Cytotoxicity against human OVCAR8 cells after 72 hrs by SRB assay; type: functional; conditions: OVCAR-8, 72 h
[8] = test system: NCI-H226; test: Cytotoxicity against human NCI-H226 cells after 72 hrs by SRB assay; type: functional; conditions: NCI-H226, 72 h
[9] = test system: St-4; test: Cytotoxicity against human St-4 cells after 72 hrs by SRB assay; type: functional; conditions: St-4, 72 h
[10] = test system: HCT-116; test: Cytotoxicity against human HCT116 cells after 72 hrs by SRB assay; type: functional, cell-based; conditions: HCT-116, 72 h
Procedure, shortened: (§1)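 Adherent cells grown at 37 °C and 5% CO2. Seeded at 1×10^4/well 24 h before dosing, then 72 h at 10–0.01 µg/mL final. Fixed with cold 50% TCA, stained with 0.4% SRB, dye extracted in 10 mM Tris, read at 540 nm.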

[11] = test system: A549; test: Cytotoxicity against human A549 cells after 72 hrs by SRB assay; type: functional, cell-based; conditions: A549, 72 h; procedure, shortened: as §1
[12] = test system: HT-29; test: Cytotoxicity against human HT-29 cells after 72 hrs by SRB assay; type: functional; conditions: HT-29, 72 h
[13] = test system: ACHN; test: Cytotoxicity against human ACHN cells after 72 hrs by SRB assay; type: functional
[14] = test system: NCI-H23; test: Cytotoxicity against human NCI-H23 cells after 72 hrs by SRB assay; type: functional; conditions: NCI-H23, 72 h
[15] = test system: DMS-273; test: Cytotoxicity against human DMS273 cells after 72 hrs by SRB assay; type: functional; conditions: DMS-273, 72 h
[16] = test system: SNB-78; test: Cytotoxicity against human SNB78 cells after 72 hrs by SRB assay; type: functional; conditions: SNB-78, 72 h
[17] = test system: MKN-28; test: Cytotoxicity against human MKN28 cells after 72 hrs by SRB assay; type: functional; conditions: MKN-28, 72 h
[18] = test system: MKN-45; test: Cytotoxicity against human MKN45 cells after 72 hrs by SRB assay; type: functional; conditions: MKN-45, 72 h
[19] = test system: PC-3; test: Cytotoxicity against human PC3 cells after 72 hrs by SRB assay; type: functional; conditions: PC-3, 72 h
[20] = test system: NCI-H460; test: Cytotoxicity against human NCI-H460 cells after 72 hrs by SRB assay; type: functional; conditions: NCI-H460, 72 h
[21] = test system: OVCAR-4; test: Cytotoxicity against human OVCAR4 cells after 72 hrs by SRB assay; type: functional; conditions: OVCAR-4, 72 h
[22] = test system: MCF7; test: Cytotoxicity against human MCF7 cells after 72 hrs by SRB assay; type: functional; conditions: MCF7, 72 h
[23] = test system: MKN-74; test: Cytotoxicity against human MKN74 cells after 72 hrs by SRB assay; type: functional; conditions: MKN-74, 72 h
[24] = test system: HCC 2998; test: Cytotoxicity against human HCC2998 cells after 72 hrs by SRB assay; type: functional; conditions: HCC 2998, 72 h
[25] = test system: SF-268; test: Cytotoxicity against human SF268 cells after 72 hrs by SRB assay; type: functional; conditions: SF-268, 72 h
[26] = Cytotoxicity against human HBC4 cells after 72 hrs by SRB assay; type: functional; conditions: HBC4, 72 h
[27] = test system: MV4-11; test: Antiproliferative activity against human MV4-11 cells after 72 hrs by MTT assay; type: functional, cell-based; conditions: MV4-11, 72 h
[28] = test system: HCT-15; test: Cytotoxicity against human HCT15 cells after 72 hrs by SRB assay; type: functional; conditions: HCT-15, 72 h
[29] = read-out: LC50 (the source's name)
[30] = read-out: pLC50 (the source's name) (converted)

With `COc1ccc(C2O[C@]34CC(c5cccc(Cl)c5)OC(=O)C3=C[C@@]2(C)OO4)cc1` (stereo partly drawn) the TGI [1] was 26 µM, the GI50 ([1]; read-out: GI50) was 12 µM and the CC50 [1, 29] was 57 µM. It also gave a GI50 ([1]; read-out: pGI50 (converted)) of 5.01 µM, a CC50 [1, 30] of 46.8 µM and a TGI [2] of 29 µM. For the same molecule, the GI50 ([2]; read-out: GI50) was 15 µM, the CC50 [2, 29] was 54 µM and the GI50 ([2]; read-out: pGI50 (converted)) was 16.6 µM. For the same molecule, the CC50 [2, 30] was 56.2 µM, the TGI [3] was 8 µM and the GI50 ([3]; read-out: GI50) was 2.4 µM. It also gave a CC50 [3, 29] of 44 µM, a GI50 ([3]; read-out: pGI50 (converted)) of 1.95 µM and a CC50 [3, 30] of 8.71 µM. The TGI [4] was 33 µM, the GI50 ([4]; read-out: GI50) was 18 µM and the CC50 [4, 29] was 62 µM. The GI50 ([4]; read-out: pGI50 (converted)) was 18.2 µM, the CC50 [4, 30] was 60.3 µM and the TGI [5] was 26 µM. For the same molecule, the GI50 ([5]; read-out: GI50) was 12 µM, the CC50 [5, 29] was 58 µM and the GI50 ([5]; read-out: pGI50 (converted)) was 5.37 µM. It also gave a CC50 [5, 30] of 51.3 µM, a TGI [6] of 31 µM and a GI50 ([6]; read-out: GI50) of 10 µM. The CC50 [6, 29] was 97 µM, the GI50 ([6]; read-out: pGI50 (converted)) was 3.47 µM and the CC50 [6, 30] was 89.1 µM. For the same molecule, the TGI [7] was 41 µM, the GI50 ([7]; read-out: GI50) was 12 µM and the CC50 [7, 29] was 100 µM. For the same molecule, the GI50 ([7]; read-out: pGI50 (converted)) was 9.33 µM, the CC50 ([7]; read-out: pLC50 (converted)) was over 100 µM and the TGI [8] was 48 µM. The GI50 ([8]; read-out: GI50) was 20 µM, the CC50 [8, 29] was 100 µM and the GI50 ([8]; read-out: pGI50 (converted)) was 17.8 µM. The CC50 [8, 30] was 91.2 µM, the TGI [9] was 47 µM and the GI50 ([9]; read-out: GI50) was 19 µM. The CC50 [9, 29] was 100 µM, the GI50 ([9]; read-out: pGI50 (converted)) was 17.8 µM and the CC50 ([9]; read-out: pLC50 (converted)) was over 100 µM. The IC50 [10] was 7.67 µM, the TGI [10] was 20 µM and the GI50 ([10]; read-out: GI50) was 4.1 µM. It also gave a CC50 [10, 29] of 100 µM, a GI50 ([10]; read-out: pGI50 (converted)) of 3.39 µM and a CC50 [10, 30] of 70.8 µM. It also gave an IC50 [11] of 10.2 µM, a TGI [11] of 38 µM and a GI50 ([11]; read-out: GI50) of 18 µM. It also gave a CC50 [11, 29] of 78 µM, a GI50 ([11]; read-out: pGI50 (converted)) of 17.8 µM and a CC50 [11, 30] of 77.6 µM. For the same molecule, the TGI [12] was 48 µM, the GI50 ([12]; read-out: GI50) was 15 µM and the CC50 [12, 29] was 100 µM. The GI50 ([12]; read-out: pGI50 (converted)) was 5.25 µM, the CC50 ([12]; read-out: pLC50 (converted)) was over 100 µM and the TGI [13] was 29 µM. For the same molecule, the GI50 ([13]; read-out: GI50) was 16 µM, the CC50 [13, 29] was 55 µM and the GI50 ([13]; read-out: pGI50 (converted)) was 15.5 µM. For the same molecule, the CC50 [13, 30] was 56.2 µM, the TGI [14] was 40 µM and the GI50 ([14]; read-out: GI50) was 18 µM. The CC50 [14, 29] was 93 µM, the GI50 ([14]; read-out: pGI50 (converted)) was 16.6 µM and the CC50 [14, 30] was 79.4 µM. For the same molecule, the TGI [15] was 31 µM, the GI50 ([15]; read-out: GI50) was 14 µM and the CC50 [15, 29] was 69 µM. The GI50 ([15]; read-out: pGI50 (converted)) was 10.2 µM, the CC50 [15, 30] was 74.1 µM and the TGI [16] was 34 µM. For the same molecule, the GI50 ([16]; read-out: GI50) was 14 µM, the CC50 [16, 29] was 84 µM and the GI50 ([16]; read-out: pGI50 (converted)) was 12.6 µM. It also gave a CC50 [16, 30] of 91.2 µM, a TGI [17] of 40 µM and a GI50 ([17]; read-out: GI50) of 14 µM. The CC50 [17, 29] was 100 µM, the GI50 ([17]; read-out: pGI50 (converted)) was 11 µM and the CC50 ([17]; read-out: pLC50 (converted)) was over 100 µM. The TGI [18] was 31 µM, the GI50 ([18]; read-out: GI50) was 14 µM and the CC50 [18, 29] was 68 µM. For the same molecule, the GI50 ([18]; read-out: pGI50 (converted)) was 15.5 µM, the CC50 [18, 30] was 57.5 µM and the TGI [19] was 28 µM. It also gave a GI50 ([19]; read-out: GI50) of 15 µM, a CC50 [19, 29] of 55 µM and a GI50 ([19]; read-out: pGI50 (converted)) of 13.2 µM. The CC50 [19, 30] was 56.2 µM, the TGI [20] was 38 µM and the GI50 ([20]; read-out: GI50) was 19 µM. It also gave a CC50 [20, 29] of 77 µM, a GI50 ([20]; read-out: pGI50 (converted)) of 20 µM and a CC50 [20, 30] of 81.3 µM. The TGI [21] was 24 µM, the GI50 ([21]; read-out: GI50) was 9.2 µM and the CC50 [21, 29] was 59 µM. It also gave a GI50 ([21]; read-out: pGI50 (converted)) of 1.55 µM, a CC50 [21, 30] of 41.7 µM and a TGI [22] of 27 µM. The GI50 ([22]; read-out: GI50) was 11 µM, the CC50 [22, 29] was 69 µM and the GI50 ([22]; read-out: pGI50 (converted)) was 10 µM. For the same molecule, the CC50 [22, 30] was 87.1 µM, the TGI [23] was 44 µM and the GI50 ([23]; read-out: GI50) was 15 µM. The CC50 [23, 29] was 100 µM, the GI50 ([23]; read-out: pGI50 (converted)) was 14.1 µM and the CC50 [23, 30] was 95.5 µM. The TGI [24] was 30 µM, the GI50 ([24]; read-out: GI50) was 15 µM and the CC50 [24, 29] was 62 µM. The GI50 ([24]; read-out: pGI50 (converted)) was 6.31 µM, the CC50 [24, 30] was 61.7 µM and the TGI [25] was 41 µM. For the same molecule, the GI50 ([25]; read-out: GI50) was 18 µM, the CC50 [25, 29] was 94 µM and the GI50 ([25]; read-out: pGI50 (converted)) was 13.8 µM. The CC50 [25, 30] was 91.2 µM, the TGI [26] was 24 µM and the GI50 ([26]; read-out: GI50) was 11 µM. The CC50 [26, 29] was 54 µM, the GI50 ([26]; read-out: pGI50 (converted)) was 3.72 µM and the CC50 [26, 30] was 38 µM. The IC50 [27] was 0.549 µM, the TGI [28] was 24 µM and the GI50 ([28]; read-out: GI50) was 4.4 µM. It also gave a CC50 [28, 29] of 100 µM, a GI50 ([28]; read-out: pGI50 (converted)) of 3.72 µM and a CC50 ([28]; read-out: pLC50 (converted)) of over 100 µM.
